From ChEMBL document CHEMBL2417362, “Truncation of the peptide sequence in bifunctional ligands with mu and delta opioid receptor agonist and neurokinin 1 receptor antagonist activities” (Bioorg Med Chem Lett, 2013)
Calls of active or inactive are those of the source. No cut-off for these calls is given here. Non-standard residues stand in square brackets, D forms with d. Residues, ends and D or L forms follow the SMILES beside them. *: point of attachment. OBzl(3,5-(CF3)2) = FC(F)(F)c1cc(CO*)cc(C(F)(F)F)c1

Columns and labels:
[1] = target: Substance-P receptor (Cavia porcellus) (UniProt P30547); assay: Antagonist activity at NK1 receptor in guinea pig ileum assessed as inhibition of substance P-induced muscle contraction; type: tissue-based
Substance-P receptor (Cavia porcellus), sequence (P30547 whole entry): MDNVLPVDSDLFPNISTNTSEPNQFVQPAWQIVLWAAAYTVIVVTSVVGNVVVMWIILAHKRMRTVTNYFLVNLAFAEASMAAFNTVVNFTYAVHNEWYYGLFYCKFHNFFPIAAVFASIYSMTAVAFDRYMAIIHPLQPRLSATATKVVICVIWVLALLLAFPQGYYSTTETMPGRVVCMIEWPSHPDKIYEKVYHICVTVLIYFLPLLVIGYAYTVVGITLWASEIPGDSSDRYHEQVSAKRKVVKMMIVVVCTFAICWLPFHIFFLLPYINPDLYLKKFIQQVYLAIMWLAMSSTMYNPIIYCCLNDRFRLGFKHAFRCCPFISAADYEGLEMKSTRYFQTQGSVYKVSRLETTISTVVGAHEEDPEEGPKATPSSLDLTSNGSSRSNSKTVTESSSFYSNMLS

Rattus norvegicus [2] = assay: Antinociceptive activity in Sprague-Dawley rat assessed as […] at 10 ug/5 uL administered intrathecally; type: functional, organism-based
Outline: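 Non-injured rats given intrathecal 10 µg/5 µL in 10% DMSO/90% distilled water; hind paw withdrawal latency to radiant heat (Hargreaves) read 15 min after injection and compared with vehicle.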

Rattus norvegicus [3] = assay: Antiallodynic activity in po dosed spinal nerve ligated Sprague-Dawley rat assessed as attenuation of SNL-induced tactile allodynia; type: functional, organism-based
Outline: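 Spinal nerve ligated rats dosed orally; tactile (von Frey) and thermal hypersensitivity compared with vehicle.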

Rattus norvegicus [4] = assay: Antiallodynic activity in intrathecally dosed spinal nerve ligated Sprague-Dawley rat assessed as attenuation of SNL-induced tactile allodynia; type: functional, organism-based
Outline: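 Spinal nerve ligated rats given intrathecal doses, expressed as µg/5 µL, with 10% DMSO/water as vehicle; tactile allodynia measured by von Frey and compared with vehicle over time.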

[5] = target: Mu-type opioid receptor (Cavia porcellus) (UniProt P97266); assay: Agonist activity at mu opioid receptor in guinea pig ileum assessed as inhibition of electrically-stimulated muscle contraction at 1 uM; type: tissue-based
Mu-type opioid receptor (Cavia porcellus), sequence (P97266 whole entry): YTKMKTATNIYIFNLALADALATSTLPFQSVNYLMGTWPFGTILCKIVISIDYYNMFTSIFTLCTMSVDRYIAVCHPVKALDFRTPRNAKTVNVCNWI

Substance-P receptor = Substance-P receptor (Homo sapiens, UniProt P25103); assay: Displacement of [3H]substance P from human NK1 receptor expressed in CHO cells; type: cell-based
Substance-P receptor, sequence (P25103 whole entry): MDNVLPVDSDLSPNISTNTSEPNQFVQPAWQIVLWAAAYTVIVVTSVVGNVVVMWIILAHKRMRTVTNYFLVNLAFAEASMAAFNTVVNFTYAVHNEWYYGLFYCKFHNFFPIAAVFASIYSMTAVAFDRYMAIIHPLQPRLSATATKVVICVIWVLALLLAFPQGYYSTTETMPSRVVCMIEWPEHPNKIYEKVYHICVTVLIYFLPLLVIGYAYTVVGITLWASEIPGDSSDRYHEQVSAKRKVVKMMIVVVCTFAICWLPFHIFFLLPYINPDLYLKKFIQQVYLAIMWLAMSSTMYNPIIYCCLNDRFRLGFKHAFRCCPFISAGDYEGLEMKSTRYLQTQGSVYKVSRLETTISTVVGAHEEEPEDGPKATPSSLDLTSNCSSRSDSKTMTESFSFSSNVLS

| SMILES | Ke [1] [nM] | also measured |
| --- | --- | --- |
| CSCC[C@H](NC(=O)[C@H](Cc1ccccc1)NC(=O)CNC(=O)[C@@H](C)NC(=O)[C@@H](N)Cc1ccc(O)cc1)C(=O)N[C@@H](C)C(=O)N[C@@H](CC(C)C)C(=O)N[C@@H](Cc1c[nH]c2ccccc12)C(=O)OCc1cc(C(F)(F)F)cc(C(F)(F)F)c1 (H-Y[dA]GFMALW-{OBzl(3,5-(CF3)2)}) | 380 |  |
| CC(C)C[C@H](NC(=O)[C@H](Cc1ccccc1)NC(=O)CNC(=O)[C@@H](C)NC(=O)[C@@H](N)Cc1ccc(O)cc1)C(=O)N[C@@H](Cc1c[nH]c2ccccc12)C(=O)OCc1cc(C(F)(F)F)cc(C(F)(F)F)c1 (H-Y[dA]GFLW-{OBzl(3,5-(CF3)2)}) | 2 |  |
| C[C@@H](NC(=O)[C@@H](N)Cc1ccc(O)cc1)C(=O)NCC(=O)N[C@@H](Cc1ccccc1)C(=O)NCC(=O)N[C@@H](Cc1c[nH]c2ccccc12)C(=O)OCc1cc(C(F)(F)F)cc(C(F)(F)F)c1 (H-Y[dA]GFGW-{OBzl(3,5-(CF3)2)}) | 59 | Activity (Rattus norvegicus [2]): Active; Activity (Rattus norvegicus [3]): inactive; Activity (Rattus norvegicus [4]): Dose-dependent effect |
| C[C@@H](NC(=O)[C@@H](N)Cc1ccc(O)cc1)C(=O)NCC(=O)N[C@@H](Cc1ccccc1)C(=O)N1CCCC1C(=O)N[C@@H](Cc1c[nH]c2ccccc12)C(=O)OCc1cc(C(F)(F)F)cc(C(F)(F)F)c1 (single isomer, unassigned) | 1.8 |  |
| CSCC[C@H](NC(=O)[C@H](Cc1ccccc1)NC(=O)CNC(=O)[C@@H](C)NC(=O)[C@@H](N)Cc1ccc(O)cc1)C(=O)N1CCC[C@@H]1C(=O)N[C@@H](CC(C)C)C(=O)N[C@@H](Cc1c[nH]c2ccccc12)C(=O)OCc1cc(C(F)(F)F)cc(C(F)(F)F)c1 | 29 | inhibition [5]: 25% |
| CSCC[C@H](NC(=O)[C@H](Cc1ccccc1)NC(=O)CNC(=O)[C@@H](C)NC(=O)[C@@H](N)Cc1ccc(O)cc1)C(=O)NC1(C(=O)N[C@@H](CC(C)C)C(=O)N[C@@H](Cc2c[nH]c3ccccc23)C(=O)OCc2cc(C(F)(F)F)cc(C(F)(F)F)c2)CCCC1 | 2 |  |
| CSCC[C@H](NC(=O)[C@H](Cc1ccccc1)NC(=O)CNC(=O)[C@@H](C)NC(=O)[C@@H](N)Cc1ccc(O)cc1)C(=O)NC(C)(C)C(=O)N[C@@H](CC(C)C)C(=O)N[C@@H](Cc1c[nH]c2ccccc12)C(=O)OCc1cc(C(F)(F)F)cc(C(F)(F)F)c1 | 12 | Ki (Substance-P receptor): 0.12 nM |
